What was measured:
[1] = target: T1, Sodium- and chloride-dependent GABA transporter 1 (Mus musculus, UniProt P31648); experiment: Inhibition of [3H]GABA uptake at mouse GAT1 expressed in HEK293 cells after 25 mins by scintillation counting analysis; assay type: cell-based
[2] = target: T1, Sodium- and chloride-dependent GABA transporter 1; experiment: Binding affinity to mouse GAT1 expressed in HEK293 cells membranes using LC-ESI-MS/MS analysis by [2H10]NO711 binding inhibition assay; assay type: cell membranes
Outline: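 Full competition with NO711 marker (20 nM) on mGAT1 HEK293 membranes in pH 7.1 phosphate buffer containing 1 M NaCl. Eight competitor concentrations, triplicate points. Bound marker was quantified by LC-ESI-MS/MS. Specific binding is total minus nonspecific. IC50 came from a one-site nonlinear fit and was converted to Ki by Cheng–Prusoff. pKi is mean ± SEM of at least three experiments.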

[3] = target: Sodium- and chloride-dependent GABA transporter 1 (Mus musculus) (UniProt P31648); experiment: Binding affinity to mouse GAT1 expressed in HEK293 cells membranes assessed as remaining [2H10]NO711 binding level at 10 uM using LC-ESI-MS/MS analysis by [2H10]NO711 binding inhibition assay; assay type: cell membranes
Outline: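 Membranes from HEK293 cells stably expressing mGAT1, ~0.1 mg/mL protein, in pH 7.1 phosphate buffer with 1 M NaCl and 1% DMSO final. A single aldehyde (10 μM) and hydrazine 10 (100 μM) were incubated 4 h at 37 °C with the target to form the hydrazone. NO711 marker (20 nM) was then added for 40 min. Bound marker was recovered by filtration, 1 M NaCl washes and MeOH elution, then quantified by LC-ESI-MS/MS against [²H₁₀]NO711 internal standard. Result is % remaining specific binding, n = 4.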

| IC50 ([1]; read-out: pIC50 (converted)) | Ki [2] | Activity [3] | Compound | other results |
| --- | --- | --- | --- | --- |
| 3560 nM | 834 nM | – | O=C(O)C1CCCN(CCC/C=C/c2ccccc2-c2ccccc2Cl)C1 (stereo not given) | – |
| 2250 nM | 443 nM | < 5% | COc1cccc(F)c1-c1ccccc1/C=N/NCCN1CCCC(C(=O)O)C1 (stereo not given) | – |
| – | – | > 10% | O=C(O)C1CCCN(CCN/N=C/c2ccccc2-c2ccccc2-c2ccccc2)C1 (stereo not given) | – |
| 3400 nM | 473 nM | 10% | Cc1ccc(-c2ccccc2/C=N/NCCN2CCCC(C(=O)O)C2)cc1 (stereo not given) | – |
| 3330 nM | 647 nM | – | O=C(O)C1CCCN(CCC/C=C/c2ccccc2-c2ccccc2F)C1 (stereo not given) | – |
| – | – | > 10% | O=C(O)C1CCCN(CCN/N=C/c2ccccc2-c2cc(F)cc(F)c2)C1 (stereo not given) | – |
| – | – | 88% | COc1cccc(F)c1-c1ccccc1C=O | – |
| – | – | – | O=C(O)[C@@H]1CCCN(CCOCCc2ccccc2-c2ccccc2)C1 | IC50 ([1]; read-out: IC50): 111 nM |
| – | – | 16% | O=C(O)C1CCCN(CCN/N=C/c2ccccc2-c2cccc(F)c2)C1 (stereo not given) | – |
| – | – | > 10% | O=C(O)C1CCCN(CCN/N=C/c2ccccc2-c2cc(F)ccc2F)C1 (stereo not given) | – |
| – | – | > 10% | O=C(O)C1CCCN(CCN/N=C/c2c(F)cccc2-c2ccccc2)C1 (stereo not given) | – |
| 1790 nM | 284 nM | < 5% | O=C(O)C1CCCN(CCN/N=C/c2ccccc2-c2ccc(F)cc2)C1 (stereo not given) | – |
| – | – | 91% | Cc1ccc(-c2ccccc2C=O)cc1 | – |
| – | – | 81% | O=Cc1ccccc1-c1ccc(-c2ccccc2)cc1 | – |
| – | – | > 10% | O=C(O)C1CCCN(CCN/N=C/c2ccccc2-c2cccc(Cl)c2)C1 (stereo not given) | – |
| – | – | > 10% | COc1ccc(-c2ccccc2/C=N/NCCN2CCCC(C(=O)O)C2)cc1 (stereo not given) | – |
| 1960 nM | 234 nM | < 5% | O=C(O)C1CCCN(CCN/N=C/c2cc(F)ccc2-c2ccc(Cl)cc2)C1 (stereo not given) | – |
| – | – | – | O=C(O)C1CCCN(CCC=C(c2ccccc2)c2ccccc2)C1 (stereo not given) | IC50 ([1]; read-out: IC50): 130 nM |
| – | – | > 10% | O=C(O)C1CCCN(CCN/N=C/c2ccccc2-c2ccc(-c3ccccc3)cc2)C1 (stereo not given) | – |
| 292 nM | 14.6 nM | < 5% | O=C(O)C1CCCN(CCN/N=C/c2ccccc2-c2ccc(F)cc2Cl)C1 (stereo not given) | – |
| – | – | 79% | COc1ccccc1-c1ccccc1C=O | – |
| – | – | 88% | COc1ccc(F)cc1-c1ccccc1C=O | – |

| IC50 ([1]; read-out: pIC50 (converted)) | Ki [2] | Activity [3] | Compound | other results |
| --- | --- | --- | --- | --- |
| – | – | > 10% | Cc1cccc(-c2ccccc2/C=N/NCCN2CCCC(C(=O)O)C2)c1 (stereo not given) | – |
| – | – | 81% | O=Cc1ccccc1-c1cccc(-c2ccccc2)c1 | – |
| – | – | 82% | O=Cc1ccccc1-c1ccc(F)cc1 | – |
| – | – | 35% | O=Cc1ccccc1-c1c(F)cc(F)cc1F | IC50 [2]: 10000 nM |
| – | – | – | O=C(O)[C@@H]1CCCN(CCOCCC(c2ccccc2)c2ccccc2)C1 | IC50 ([1]; read-out: IC50): 55 nM |
| – | – | 81% | O=Cc1ccccc1-c1cc(F)cc(F)c1 | – |
| – | – | 19% | COc1ccccc1-c1ccccc1/C=N/NCCN1CCCC(C(=O)O)C1 (stereo not given) | – |
| 1230 nM | 104 nM | < 5% | O=C(O)C1CCCN(CCN/N=C/c2cc(F)ccc2-c2ccccc2Cl)C1 (stereo not given) | – |
| – | – | 81% | O=Cc1ccccc1-c1ccc(C(F)(F)F)cc1C(F)(F)F | – |
| – | – | 82% | O=Cc1ccccc1-c1cccc(F)c1 | – |
| – | – | 35% | O=Cc1ccccc1-c1c(F)cccc1F | – |
| – | – | 35% | O=Cc1cc(F)ccc1-c1ccccc1Cl | – |
| – | – | – | O=C(O)[C@@H]1CCCN(CCO/N=C(\Cc2ccccc2F)c2ccccc2F)C1 | IC50 ([1]; read-out: IC50): 80 nM |
| 998 nM | 131 nM | < 5% | O=C(O)C1CCCN(CCN/N=C/c2ccccc2-c2c(F)cccc2F)C1 (stereo not given) | – |
| 4920 nM | 652 nM | < 5% | O=C(O)C1CCCN(CCN/N=C/c2ccccc2-c2ccccc2)C1 (stereo not given) | – |
| – | – | 85% | O=Cc1c(F)cccc1-c1ccccc1 | – |
| – | – | > 10% | O=C(O)C1CCCN(CCN/N=C/c2ccccc2-c2cccc(-c3ccccc3)c2)C1 (stereo not given) | – |
| – | – | > 10% | COc1cccc(-c2ccccc2/C=N/NCCN2CCCC(C(=O)O)C2)c1 (stereo not given) | – |
| – | – | 91% | COc1ccc(-c2ccccc2C=O)cc1 | – |
| 126 nM | 24.7 nM | < 5% | O=C(O)C1CCCN(CCN/N=C/c2ccccc2-c2ccc(Cl)cc2F)C1 (stereo not given) | – |
| – | – | 81% | O=Cc1ccccc1-c1cc(F)ccc1F | – |
| – | – | 81% | O=Cc1cc(F)ccc1-c1ccc(Cl)cc1 | – |

| IC50 ([1]; read-out: pIC50 (converted)) | Ki [2] | Activity [3] | Compound | other results |
| --- | --- | --- | --- | --- |
| 1560 nM | 216 nM | < 5% | Cc1ccccc1-c1ccccc1/C=N/NCCN1CCCC(C(=O)O)C1 (stereo not given) | – |
| – | – | < 5% | O=C(O)C1=CCCN(CCON=C(c2ccccc2)c2ccccc2)C1 | IC50 ([1]; read-out: IC50): 40 nM; IC50 [2]: ≤ 530 nM |
| – | – | 82% | O=Cc1ccccc1-c1ccccc1F | – |
| – | – | 79% | O=Cc1ccccc1-c1ccc(Cl)cc1 | – |
| – | – | 91% | Cc1cccc(-c2ccccc2C=O)c1 | – |
| 2870 nM | 590 nM | 8.2% | O=C(O)C1CCCN(CCN/N=C/c2ccccc2-c2cccs2)C1 (stereo not given) | – |
| 3990 nM | 313 nM | – | O=C(O)C1CCCN(CCC/C=C/c2ccccc2-c2ccc(F)cc2Cl)C1 (stereo not given) | – |
| 836 nM | 73.3 nM | < 5% | Cc1ccc(-c2ccccc2/C=N/NCCN2CCCC(C(=O)O)C2)c(C)c1 (stereo not given) | – |
| – | – | 81% | O=Cc1ccccc1-c1ccc(F)cc1F | – |
| – | – | 85% | O=Cc1ccccc1-c1ccc(Cl)cc1F | – |
| – | – | 85% | O=Cc1cc(F)ccc1-c1ccccc1 | – |
| 129 nM | 35.6 nM | < 5% | O=C(O)C1CCCN(CCN/N=C/c2ccccc2-c2ccc(F)cc2F)C1 (stereo not given) | – |
| 479 nM | 65.5 nM | < 5% | O=C(O)C1CCCN(CCN/N=C/c2ccccc2-c2ccccc2Cl)C1 (stereo not given) | – |
| – | – | 88% | O=Cc1cccc(-c2ccccc2)c1 | – |
| – | – | 13% | O=C(O)C1CCCN(CCN/N=C/c2cc(F)ccc2-c2ccccc2)C1 (stereo not given) | – |
| 1500 nM | 204 nM | < 5% | O=C(O)C1CCCN(CCN/N=C/c2ccccc2-c2cccc(F)c2F)C1 (stereo not given) | – |
| 528 nM | 122 nM | < 5% | O=C(O)C1CCCN(CCN/N=C/c2ccccc2-c2ccccc2F)C1 (stereo not given) | – |
| – | – | > 10% | COc1ccc(F)cc1-c1ccccc1/C=N/NCCN1CCCC(C(=O)O)C1 (stereo not given) | – |
| – | – | 81% | O=Cc1ccccc1-c1ccccc1-c1ccccc1 | – |
| 2820 nM | 170 nM | < 5% | O=C(O)C1CCCN(CCN/N=C/c2ccccc2-c2ccc(C(F)(F)F)cc2C(F)(F)F)C1 (stereo not given) | – |
| – | – | 81% | Cc1ccc(-c2ccccc2C=O)c(C)c1 | – |
| – | – | – | O=C(O)C1=CCCNC1 [GUVACINE] | IC50 ([1]; read-out: IC50): 14000 nM |

| IC50 ([1]; read-out: pIC50 (converted)) | Ki [2] | Activity [3] | Compound | other results |
| --- | --- | --- | --- | --- |
| – | – | 81% | O=Cc1ccccc1-c1cccc(F)c1F | – |
| 2840 nM | 592 nM | – | O=C(O)C1CCCN(CCC/C=C/c2ccccc2-c2ccc(F)cc2F)C1 (stereo not given) | – |
| – | – | 88% | COc1cc(F)ccc1-c1ccccc1C=O | – |
| 1730 nM | 264 nM | < 5% | O=C(O)C1CCCN(CCN/N=C/c2cc(F)ccc2-c2ccccc2F)C1 (stereo not given) | – |
| – | – | 85% | O=Cc1ccccc1-c1ccc(Cl)cc1Cl | – |
| – | – | 79% | O=Cc1ccccc1-c1ccccc1Cl | – |
| 61.2 nM | 8.05 nM | < 5% | O=C(O)C1CCCN(CCN/N=C/c2ccccc2-c2ccc(Cl)cc2Cl)C1 (stereo not given) | – |
| 769 nM | 117 nM | – | O=C(O)C1CCCN(CCC/C=C/c2ccccc2-c2ccc(Cl)cc2Cl)C1 (stereo not given) | – |
| 3320 nM | 625 nM | < 5% | O=C(O)C1CCCN(CCN/N=C/c2ccccc2-c2ccc(F)c(F)c2)C1 (stereo not given) | – |
| 255 nM | 30.6 nM | < 5% | O=C(O)C1CCCN(CCN/N=C/c2ccccc2-c2c(F)cc(F)cc2F)C1 (stereo not given) | – |
| – | – | – | Cc1ccsc1C(=CCCN1CCC[C@@H](C(=O)O)C1)c1sccc1C [TIAGABINE] | IC50 ([1]; read-out: IC50): 70 nM |
| – | – | 81% | Cc1ccccc1-c1ccccc1C=O | – |
| – | – | 81% | O=Cc1ccccc1-c1ccc(F)cc1Cl | – |
| 7350 nM | 760 nM | < 5% | COc1cc(F)ccc1-c1ccccc1/C=N/NCCN1CCCC(C(=O)O)C1 (stereo not given) | – |
| – | – | 82% | O=Cc1ccccc1-c1ccc(F)c(F)c1 | – |
| – | – | 35% | O=Cc1cc(F)ccc1-c1ccccc1F | – |
| – | – | 91% | COc1cccc(-c2ccccc2C=O)c1 | – |
| – | – | 79% | O=Cc1ccccc1-c1cccc(Cl)c1 | – |
| 973 nM | 173 nM | < 5% | O=C(O)C1CCCN(CCN/N=C/c2ccccc2-c2ccc(Cl)cc2)C1 (stereo not given) | – |
| – | – | > 10% | O=C(O)C1CCCN(CCN/N=C/c2cccc(-c3ccccc3)c2)C1 (stereo not given) | – |

Reference: ChEMBL document CHEMBL2311493, “Focused pseudostatic hydrazone libraries screened by mass spectrometry binding assay: optimizing affinities toward γ-aminobutyric acid transporter 1” (J Med Chem, 2013)
